Assay results: ChEMBL document CHEMBL1122003, “Preparation and antiinflammatory activity of 2- and 4-pyridones” (J Med Chem, 1982)
Values joined by “and” are separate entries in the source; they are usually repeats but may differ in a detail not shown here. Identical values can stand only once.

Key:
Rattus norvegicus [1] = experiment: Effective dose of compound that reduce edema in adrenolectomized rats by at least 25% in 50% of animals; assay type: functional
Method in brief: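 Rats adrenalectomized several days before assay; otherwise as the intact-rat test: fasted 2 h, oral dosing in 0.25% methylcellulose at several doses, carrageenan (1%, 0.05 cm³) into left hind foot pad 1 h later, paw volume at 3 h.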

[2] = (§1) Lethal dose of compound was determined in mice by standard multidimensional observational assay; assay type: toxicity, organism-based; conditions: mouse, in vivo
Method in brief: (§2)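 Approximate LD50 in mice, estimated from a standard multidimensional observational assay and calculated by the Litchfield–Wilcoxon method.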

Rattus norvegicus [3] = experiment: Percent reduction of edema was measured after oral administration at 200 mg/kg using carrageenan-induced pedal edema assay; assay type: functional
Method in brief: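 Rats fasted 2 h; single oral 200 mg/kg in 0.25% methylcellulose, vehicle controls. Carrageenan (1% sterile, 0.05 cm³) injected into left hind foot pad 1 h after dosing. Paw volume measured at peak swelling, 3 h, by displacement apparatus; edema from differential paw volume, expressed as % reduction vs control.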

Rattus norvegicus [4] = experiment: Effective dose of compound that reduce edema by at least 25% in 50% of animals; assay type: functional
Method in brief: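 Rats, fasted 2 h, water ad libitum; compound given orally in 0.25% methylcellulose, controls vehicle only, at several doses below the 200 mg/kg screen. Carrageenan (1% sterile, 0.05 cm³) injected into left hind foot pad 1 h later. Paw volume measured at 3 h.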

Mus musculus = species on record: Mus musculus; experiment: as §1; assay type: toxicity, organism-based; conditions: in vivo; method in brief: as §2
[5] = Rattus norvegicus, read-out: ED50

| Compound | ED50 (Rattus norvegicus [1]) [mg/kg] | LD50 [2] [mg/kg] | Reduction (Rattus norvegicus [3]; 200 mg/kg) | ED50 (Rattus norvegicus [4]; [5]) [mg/kg] | Reduction (Rattus norvegicus [3]) [%] | LD50 (Mus musculus) [mg/kg] | ED50 (Rattus norvegicus [4]) [mg/kg] |
| --- | --- | --- | --- | --- | --- | --- | --- |
| Cc1ccccc1NC(=O)c1c(C)n(-c2ccccc2C)c(C)cc1=O | 84.8 | 562 | 17% and 49% | 80 |  |  |  |
| COc1ccc(OC)c(NC(=O)c2c(C)n(-c3cc(OC)ccc3OC)c(C)cc2=O)c1 |  | 562 |  |  | 0 |  |  |
| COc1ccccc1NC(=O)c1c(C)n(-c2ccccc2OC)c(C)cc1=O | 200 | 562 |  | 28 |  | 300 |  |
| Cc1cc(=O)c(C(=O)Nc2ccccc2Cl)c(C)n1-c1ccccc1Cl |  | 562 | 2% and 8% |  |  | 562 |  |
| O=C(Nc1ccccc1)c1c(-c2ccccc2)n(-c2ccccc2)c(-c2ccccc2)cc1=O |  | 562 |  |  | 0 |  |  |
| Cc1cc(=O)c(C(=O)Nc2ccc(Cl)cc2)c(C)n1-c1ccc(Cl)cc1 |  |  | 58% and 62% |  |  |  |  |
| Cc1c(Br)c(=O)c(C(=O)Nc2ccccc2)c(C)n1-c1ccccc1 |  | 562 |  |  | 23 |  |  |
| Cc1cccc(C)c1NC(=O)c1c(C)n(-c2c(C)cccc2C)c(C)cc1=O |  |  | 31% and 26% |  |  |  |  |
| Cc1cccc(NC(=O)c2c(C)n(-c3cccc(C)c3C)c(C)cc2=O)c1C |  | 562 |  |  | 0 |  |  |
| Cc1cc(=O)c(C(=O)Nc2ccccc2)c(C)n1-c1ccccc1 |  | 562 | 25% and 33% | 200 |  | 562 | >200 |
| Cc1cc(C)c(NC(=O)c2c(C)n(-c3c(C)cc(C)cc3C)c(C)cc2=O)c(C)c1 |  |  |  |  | 53 |  |  |
